In one test the test system is PC-3. Kind of test: Antiproliferative activity against human PC-3 cells assessed as inhibition of cell growth incubated for 72 hrs by MTS assay. The settings on record: PC-3, 72 h. Type of test: functional, cell-based. In a few lines:
(§1)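 Cells were grown at 37°C under 5% CO₂: PC3 in RPMI-1640, MDA-MB-231 in DMEM, and SKBr3 in McCoy's. They were seeded at 2000 cells/well and left for 24 h, then exposed for 72 h to varying concentrations or vehicle (0.5% DMSO final). Viability was read by MTS/PES absorbance at 490 nm relative to control. IC50 came from concentration-response curves; values are means ± SD of two independent experiments.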

The test system of test [1] is SK-BR-3. As to the kind of experiment: Antiproliferative activity against human SK-BR-3 cells assessed as inhibition of cell growth incubated for 72 hrs by MTS assay. Type of test: functional, cell-based. The settings on record: SK-BR-3, 72 h. In a few lines:
as §1

Another test concerns MDA-MB-231. As to the kind of experiment: Antiproliferative activity against human MDA-MB-231 cells assessed as inhibition of cell growth incubated for 72 hrs by MTS assay. It counts as functional, cell-based. The settings on record: MDA-MB-231, 72 h. In a few lines:
as §1
(In general: Formazan colour is commonly taken as a measure of viable cells.)

The target in test [2] is T1, Heat shock protein HSP90 (Homo sapiens) (UniProt P07900+P08238). Kind of test: Inhibition of C-terminal HSP90 in human SK-BR-3 cells assessed as reduction in HSR induction with constant Hsp70 level at 0.1 to 10 uM incubated for 24 hrs by Western blot analysis. It counts as cell-based. The settings on record: dose 0.1-10 µM. In a few lines:
(§2)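 SKBr3 cells were seeded at 700,000/well and grown to ~80% confluency. They were treated for 24 h with compound or vehicle (1% DMSO), then lysed in Triton/SDS buffer with protease and phosphatase inhibitors. Protein (20 ug, BCA-normalized) was run on 10% SDS-PAGE and transferred to PVDF. Blots were probed overnight at 4°C with 1:1000 anti-HER2, Hsp70, Hsp90, Akt, CDK6 or β-actin, then detected by HRP secondary and ECL.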
On the technique in general: In western blotting, separated proteins are transferred to a membrane and probed.

In test [3] the test system is SK-BR-3. Kind of test: Effect on HSP90 independent beta-actin protein level in human SK-BR-3 cells at 0.1 to 10 uM incubated for 24 hrs by Western blot analysis. It counts as functional, cell-based. The settings on record: dose 0.1-10 µM. In a few lines:
as §2

In test [4] the target is T1, Heat shock protein HSP90 (Homo sapiens). Kind of test: Inhibition of C-terminal HSP90 in human SK-BR-3 cells at 0.1 to 10 uM incubated for 24 hrs by Western blot analysis. The settings on record: dose 0.1-10 µM.
For test [5] the target is unchanged. Kind of test: Inhibition of C-terminal HSP90 in human SK-BR-3 cells assessed as HER-2 degradation incubated for 24 hrs by Western blot analysis. It counts as cell-based. The settings on record: dose 0.1-10 µM. In a few lines: as §2
In test [6] the test system is SK-BR-3. As to the kind of experiment: Antiproliferative activity against human SK-BR-3 cells. It counts as functional, cell-based. In a few lines:
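They were seeded at 2000 cells/well and left for 24 h, then exposed for 72 h to varying concentrations or vehicle (0.5% DMSO final). Viability was read by MTS/PES absorbance at 490 nm relative to control. IC50 came from concentration-response curves; values are means ± SD of two independent experiments.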

Structures are written as SMILES. The source made the active and inactive calls. No cut-off for these calls is given here. A value given as a limit tells only on which side of the number the result lay.

What is called IC50 is the point on the concentration scale where inhibition reaches its midpoint. As for `CCCC1CCC(Oc2ccc(CCNC(=O)c3ccc(OC)c(-c4cccc(OC)c4)c3)c(-c3cccc(F)c3)c2)CC1` (stereo unspecified), the IC50 with PC-3, with SK-BR-3 [1] and in the test on MDA-MB-231 was over 50 µM throughout.
Regarding `COc1cccc(-c2cc(C(=O)NCCc3ccc(OC4CCC(C(=O)Oc5ccccc5)CC4)cc3-c3cccc(F)c3)ccc2OC)c1` (stereo unspecified), the IC50 with PC-3, in the test on SK-BR-3 [1] and in the test with MDA-MB-231 was over 50 µM throughout.
As to `CNC(=O)C1CCC(Oc2ccc(CCNC(=O)c3ccc(OC)c(-c4cccc(OC)c4)c3)c(-c3cccc(F)c3)c2)CC1` (stereo unspecified), the IC50 with PC-3, in the test with SK-BR-3 [1] and with MDA-MB-231 was over 50 µM in each case.
Take `COc1cccc(-c2cc(C(=O)NCCc3ccc(OC4CCN(C(C)C)CC4)cc3-c3cccc(F)c3)ccc2OC)c1`: the IC50 turned out to be 13.6 µM in the test with PC-3, 6.61 µM with SK-BR-3 [1] and 9.35 µM in the test with MDA-MB-231.
The corresponding values for `COc1cccc(-c2cc(C(=O)NCCc3ccc(OC4CCC(Cc5ccccc5)CC4)cc3-c3cccc(F)c3)ccc2OC)c1` (stereo unspecified) are over 50 µM, over 50 µM and over 50 µM.
On to `COc1cccc(-c2cc(C(=O)NCCc3ccc(OCCCB4OC(C)(C)C(C)(C)O4)cc3-c3cccc(F)c3)ccc2OC)c1`, for which the IC50 came out at 8.07 µM in the test with PC-3, 15.3 µM in the test with SK-BR-3 [1] and 35.1 µM in the test on MDA-MB-231.
With `COc1cccc(-c2cc(C(=O)NCCc3ccc(OC4CCNCC4)cc3-c3cccc(F)c3)ccc2OC)c1`, the inhibition entry in test [2] and in test [4] was “Active” each time. Also, in the test on SK-BR-3 [3], the result was inactive. Besides, the IC50 with PC-3 turned out to be 3.08 µM; in the test on SK-BR-3 [1], 0.9 µM; with MDA-MB-231 it was 3.29 µM. The inhibition result in test [5] was “Dose-Dependent Effect”.
Take `CCCN1CCC(Oc2ccc(CCNC(=O)c3ccc(OC)c(-c4cccc(OC)c4)c3)c(-c3cccc(F)c3)c2)CC1`: the IC50 in the test on PC-3 came to 11 µM; with SK-BR-3 [1] it was 0.56 µM; in the test on MDA-MB-231, 6.37 µM.
For `COc1cccc(-c2cc(C(=O)NCCc3ccc(OC4CCC(CSc5ccccc5)CC4)cc3-c3cccc(F)c3)ccc2OC)c1` (stereo unspecified) the same measures were over 50 µM, over 50 µM and over 50 µM.
For `COc1cccc(-c2cc(C(=O)NCCc3ccc(OC4CCOCC4)cc3-c3cccc(F)c3)ccc2OC)c1` the same measures were over 50 µM, over 50 µM and over 50 µM.
Compound `CC(=O)NCCc1ccc(OC2CCC(OCc3ccccc3)CC2)cc1-c1cccc(F)c1` (stereo unspecified) yielded an IC50 in the test with SK-BR-3 [6] of over 50 µM.
In the case of `CC(C)=CCc1cc(C(=O)NCCc2ccc(OC3CCC(Cc4ccccc4)CC3)cc2-c2cccc(F)c2)ccc1O` (stereo unspecified), the IC50 in the test with PC-3, with SK-BR-3 [1] and in the test on MDA-MB-231 was over 50 µM throughout.
Regarding `COc1cccc(-c2cc(C(=O)NCCc3ccc(OC4CCC(CNc5ccccc5)CC4)cc3-c3cccc(F)c3)ccc2OC)c1` (stereo unspecified), the IC50 in the test on PC-3, with SK-BR-3 [1] and with MDA-MB-231 was over 50 µM throughout.
Consider `CC(C)=CCc1cc(C(=O)NCCc2ccc(OC3CCC(SCc4ccccc4)CC3)cc2-c2cccc(F)c2)ccc1O` (stereo unspecified), for which the IC50 in the test on PC-3, with SK-BR-3 [1] and with MDA-MB-231 was over 50 µM in each case.
Regarding `COc1cccc(-c2cc(C(=O)NCCc3ccc(OCCCB(O)O)cc3-c3cccc(F)c3)ccc2OC)c1`, the IC50 was 13.3 µM in the test with PC-3, 21.6 µM in the test on SK-BR-3 [1] and 36.6 µM in the test with MDA-MB-231.
For `CC(C)=CCc1cc(C(=O)NCCc2ccc(OC3CCC(CCc4ccccc4)CC3)cc2-c2cccc(F)c2)ccc1O` (stereo unspecified) the same measures were over 50 µM, over 50 µM and over 50 µM.
The corresponding values for `COc1cccc(-c2cc(C(=O)NCCc3ccc(OC4CCC(COc5ccccc5)CC4)cc3-c3cccc(F)c3)ccc2OC)c1` (stereo unspecified) are over 50 µM, over 50 µM and over 50 µM.
The corresponding values for `COc1cccc(-c2cc(C(=O)NCCc3ccc(OC4CCC(OCc5ccccc5)CC4)cc3-c3cccc(F)c3)ccc2OC)c1` (stereo unspecified) are over 50 µM, over 50 µM and over 50 µM.
Turning to `COC(=O)C1CCC(Oc2ccc(CCNC(=O)c3ccc(OC)c(-c4cccc(OC)c4)c3)c(-c3cccc(F)c3)c2)CC1` (stereo unspecified), the IC50 with PC-3, in the test on SK-BR-3 [1] and in the test with MDA-MB-231 was over 50 µM each time.
For `COc1cccc(-c2cc(C(=O)NCCc3ccc(OC4CCC(C(F)(F)Oc5ccccc5)CC4)cc3-c3cccc(F)c3)ccc2OC)c1` (stereo unspecified), the IC50 in the test with PC-3, in the test with SK-BR-3 [1] and in the test on MDA-MB-231 was over 50 µM each time.
For `COc1cccc(-c2cc(C(=O)NCCc3ccc(OC4CCN(C)CC4)cc3-c3cccc(F)c3)ccc2OC)c1`, the concentration for half-maximal inhibition (IC50) was 6.6 µM in the test on PC-3, 3.46 µM with SK-BR-3 [1] and 4.87 µM in the test on MDA-MB-231.
In the case of `COc1cccc(-c2cc(C(=O)NCCc3ccc(OC4CCCCC4)cc3-c3cccc(F)c3)ccc2OC)c1`, the IC50 in the test on PC-3, in the test on SK-BR-3 [1] and in the test with MDA-MB-231 was over 50 µM each time.
As for `COc1cccc(-c2cc(C(=O)NCCc3ccc(OC4CCC(SCc5ccccc5)CC4)cc3-c3cccc(F)c3)ccc2OC)c1` (stereo unspecified), the IC50 in the test with PC-3, in the test with SK-BR-3 [1] and with MDA-MB-231 was over 50 µM in each case.
Regarding `CCN1CCC(Oc2ccc(CCNC(=O)c3ccc(OC)c(-c4cccc(OC)c4)c3)c(-c3cccc(F)c3)c2)CC1`, the IC50 with PC-3 was found to be 13.5 µM; in the test on SK-BR-3 [1], 6.6 µM; in the test on MDA-MB-231, 8.46 µM.
`C=CCN1CCC(Oc2ccc(CCNC(=O)c3ccc(OC)c(-c4cccc(OC)c4)c3)c(-c3cccc(F)c3)c2)CC1`: the results for the IC50 in the test on PC-3, with SK-BR-3 [1] and in the test with MDA-MB-231 were 12.7 µM, 6.43 µM and 7.35 µM, respectively.
For `COc1cccc(-c2cc(C(=O)NCCc3ccc(OC4CCC(CCc5ccccc5)CC4)cc3-c3cccc(F)c3)ccc2OC)c1` (stereo unspecified) the same measures were over 50 µM, over 50 µM and over 50 µM.
For `COc1cccc(-c2cc(C(=O)NCCc3ccc(OC4CCN(Cc5ccccc5)CC4)cc3-c3cccc(F)c3)ccc2OC)c1` the same measures were over 50 µM, over 50 µM and over 50 µM.
The corresponding values for `COc1cccc(-c2cc(C(=O)NCCc3ccc(OC4CCC(C(=O)Nc5ccccc5)CC4)cc3-c3cccc(F)c3)ccc2OC)c1` (stereo unspecified) are over 50 µM, over 50 µM and over 50 µM.

These data come from ChEMBL document CHEMBL5344476, “Development of Hsp90 C-terminal inhibitors with noviomimetics that manifest anti-proliferative activities” (RSC Med Chem, 2024).
